Assay outcomes: PubChem, several laboratories
Compounds with a hit are over-represented: about 2.3% of the library has one in this group of screens.
CR mimetic SO = caloric restriction mimetics inhibiting age-related superoxide in yeast | S. cerevisiae aged cells, superoxide DHE fluorescence; stronger effect = lower value | 330,000 compounds, 0.18% hits | superoxide response (% of plate mean), % at 10 µM;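 active = superoxide response under a set limit, about three screen SD below normal, cut at about 65% in these data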;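 note: yeast aged for seven days with compound at 30 °C before DHE staining; 100% = average MFI of all compound-treated wells on the plate with controls excluded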
TRPC4 potent = allosterically enhances the mouse TRPC4 cation channel; Q9QUQ5; HEK293 TRPC4beta/mu-opioid, DAMGO EC20, Fluo-4 Ca2+ flux; stronger effect = higher value; B-score at 10 µM; 310,000 compounds, 0.42% hits;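 active = B-score of calcium response area above 5 SD of library B-scores, with initial fluorescence ratio within 5 SD of library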;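 note: B-score of integrated fluorescence ratio over time as area under calcium response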
Target sequence (Q9QUQ5 whole entry, looked up): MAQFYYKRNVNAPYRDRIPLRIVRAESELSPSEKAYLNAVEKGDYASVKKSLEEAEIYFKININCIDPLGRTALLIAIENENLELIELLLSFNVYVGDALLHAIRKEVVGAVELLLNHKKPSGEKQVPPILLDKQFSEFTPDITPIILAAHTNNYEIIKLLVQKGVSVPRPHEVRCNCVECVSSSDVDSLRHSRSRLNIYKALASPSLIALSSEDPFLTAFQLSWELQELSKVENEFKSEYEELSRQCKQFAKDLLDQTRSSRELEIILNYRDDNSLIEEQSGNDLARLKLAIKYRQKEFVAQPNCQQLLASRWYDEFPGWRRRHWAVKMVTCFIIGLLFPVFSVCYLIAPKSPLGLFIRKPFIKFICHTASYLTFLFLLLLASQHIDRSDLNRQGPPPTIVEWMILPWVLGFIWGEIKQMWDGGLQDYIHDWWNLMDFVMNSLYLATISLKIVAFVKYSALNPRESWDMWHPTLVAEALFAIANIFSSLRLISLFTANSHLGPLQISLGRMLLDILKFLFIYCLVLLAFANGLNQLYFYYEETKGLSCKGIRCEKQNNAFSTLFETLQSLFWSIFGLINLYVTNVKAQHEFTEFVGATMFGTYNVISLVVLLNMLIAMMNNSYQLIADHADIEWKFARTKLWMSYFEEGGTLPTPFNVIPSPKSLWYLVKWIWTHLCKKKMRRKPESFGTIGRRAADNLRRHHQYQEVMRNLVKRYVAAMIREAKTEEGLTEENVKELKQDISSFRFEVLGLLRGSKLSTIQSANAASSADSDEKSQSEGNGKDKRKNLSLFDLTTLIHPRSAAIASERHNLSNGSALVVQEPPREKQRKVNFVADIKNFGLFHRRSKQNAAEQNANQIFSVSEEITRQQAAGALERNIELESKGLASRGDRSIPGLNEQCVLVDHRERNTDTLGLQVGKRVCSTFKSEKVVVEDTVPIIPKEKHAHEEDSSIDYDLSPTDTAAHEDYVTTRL
TRPC6 activator = activators of mouse TRPC6 channel; HEK293-TRPC6 membrane potential dye fluorescence; stronger effect = higher value; B-score at 10 µM; 310,000 compounds, 0.13% hits;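 active = B-score of the integrated fluorescence ratio above library mean plus 3 SD, and starting fluorescence ratio within library mean plus 5 SD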;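 note: higher score means more depolarization so channel activation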
TRPC4 inh = blocks the mouse TRPC4 cation channel. Q9QUQ5. HEK293 TRPC4beta/mu-opioid, DAMGO-evoked Fluo4 calcium flux; stronger effect = lower value. B-score at 10 µM. 300,000 compounds, 0.39% hits;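 active = B-score over 3 SD under the library average, no early fluorescence shift, positive overall ratio signal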
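Test system – stable TRPC4beta/mu-opioid receptor HEK293 cells · Probe or stimulus – DAMGO, a submaximal dose followed by a maximal one · Dosing – one concentration per compound · Signal – Fluo4 calcium fluorescence by kinetic imaging, 5 s 1 Hz baseline · Evaluation – per-well B score of integrated baseline-normalized Fluo4 ratio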
TRPC6 inh = inhibitors of mouse TRPC6 channel; HEK293-TRPC6, membrane potential dye, ACh-evoked depolarization; stronger effect = lower value; B-score at 10 µM; 310,000 compounds, 1.1% hits; AID 2553;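 active = B-score under library mean minus 3 SD, initial fluorescence not abnormally high, positive integrated signal ratio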;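 note: B-score derived from integrated fluorescence ratio over the kinetic read; more negative B-score means stronger inhibition of depolarization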
TRPC4 agonist = TRPC4 (mouse) channel activation; Q9QUQ5; HEK293 TRPC4beta/mu-opioid, Fluo4 calcium fluorescence; stronger effect = higher value; B-score at 10 µM; 310,000 compounds, 0.49% hits; AID 2237;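 active = B-score above 5 SD of library B-scores, and initial fluorescence ratio not above library mean plus 5 SD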;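 note: positive B-score marks a calcium rise read as TRPC4 activation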
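system = HEK293 cells stably co-expressing mouse TRPC4beta and mu-opioid receptor | schedule = Fluo4 dye loading 45 min at room temperature, 110 s recording | measure = B-scored integrated calcium fluorescence ratio | signal = Fluo4 calcium-sensitive dye fluorescence, kinetic, 1 Hz baseline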
TRPC4 spec 2 = second check of whether TRPC6 inhibitors also affect mouse TRPC4 | shares compounds with TRPC6 inh | HEK293 TRPC4/MOR, membrane potential dye fluorescence; channel activated by saturating DAMGO dose | inhibition, % at 10 µM | 920 compounds, 42% hits | AID 2776;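 active = compounds whose fluorescence signal differed from control wells by over 3 SD, either direction, in both duplicate plates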
TRPC4 spec = tests whether TRPC6 inhibitors also affect mouse TRPC4; 920 compounds, 61% hits; activity change, negative = inhibition, % at 10 µM; AID 2777; HEK293 TRPC4/mu-opioid, membrane potential fluorescence; shares compounds with TRPC6 inh;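 active = rise or fall in signal beyond 3 SD of buffer-only wells in both replicate plates, either sign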;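 note: integrated kinetic ratio of fluorescence range over baseline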
HEK293 MPD ctr 2-1 = second counter-screen for TRPC6 inhibitors: parental HEK293 cells; shares compounds with TRPC6 inh; parental HEK293 membrane potential dye fluorescence; maximal acetylcholine challenge after compound addition; signal change vs control, % at 10 µM; 920 compounds, 31% hits;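 active = membrane potential signal moving either way by over 3 SD of the maximum-effect control, in both duplicate plates, meaning non-specific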
HEK293 MPD ctr-1 = checks TRPC6 inhibitor effects in parental HEK293 cells; AID 2780; 920 compounds, 60% hits; shares compounds with TRPC6 inh; parental HEK293 membrane potential dye fluorescence; membrane potential signal change, % at 10 µM;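 active = membrane potential signal shifting up or down by more than 3 SD of buffer-only wells, on both duplicate plates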
HEK293 MPD ctr-2 = parental HEK293 nonspecific activity of TRPC6 modulators. shares compounds with TRPC6 inh. membrane potential dye fluorescence. membrane potential signal change, % at 10 µM. 2,400 compounds, 51% hits. AID 488924;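 active = membrane potential signal moves up or down beyond 5 SD from buffer-only wells, on both duplicate plates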
HEK293 MPD ctr 2-2 = parental HEK293 nonspecific activity of TRPC6 modulators, second screen. shares compounds with TRPC6 inh. membrane potential dye fluorescence; after compound, maximal acetylcholine stimulation. inhibition, % at 10 µM. 2,400 compounds, 14% hits. AID 488926;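 active = membrane potential signal drops by more than 5 SD from the mean control signal, in both duplicate plates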;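 note: plate controls were acetylcholine ECmax control wells for no effect and buffer only wells for full effect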
TRPC4/MOR mod = tests whether TRPC6 modulators also affect mouse TRPC4. HEK293 TRPC4/mu-opioid, membrane potential fluorescence. 2,400 compounds, 69% hits. percent change from control (negative = decrease, positive = increase), % at 10 µM. shares compounds with TRPC6 inh. AID 488927;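 active = membrane potential signal moved up or down beyond 5 SD of buffer control wells, in both duplicate plates, actives on both sides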;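 note: plate controls were assay buffer wells for no effect and DAMGO maximal-effect wells for full effect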
TRPC4/MOR inh 2 = second check of whether TRPC6 modulators also affect mouse TRPC4 | shares compounds with TRPC6 inh | HEK293 TRPC4/mu-opioid, membrane potential dye fluorescence; stimulated with maximal-effect DAMGO | inhibition, % at 10 µM | 2,400 compounds, 55% hits | AID 488928;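 active = drop in membrane potential signal beyond 5 SD of the control wells in both duplicate plates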;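 note: TRPC4 counter screen for TRPC6 hits run under conditions tuned for TRPC6 not TRPC4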
TRPC6 block conf = confirmation of mouse TRPC6 inhibitors. shares compounds with TRPC6 inh. HEK293-TRPC6, membrane potential dye, ACh-evoked depolarization. inhibition, % at 10 µM. 3,300 compounds, 43% hits;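 active = fluorescence ratio falls more than 5 SD below the full-stimulation control mean, in both duplicate runs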;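 note: integrated fluorescence ratio of peak minus minimum over baseline after agonist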
TRPC6 act confirm = mouse TRPC6 activator confirmation; 2,800 compounds, 11% hits; activation, % at 10 µM; HEK293-TRPC6 membrane potential dye fluorescence, FDSS; shares compounds with TRPC6 inh;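 active = ratio signal rise beyond 5 SD above unstimulated control wells' mean, seen in both duplicate runs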;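 note: plate controls were buffer EC0 wells for no effect and acetylcholine ECmax response for full effect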
Starred values were filed as active, the others as inactive; i = inactive; . = no result shown; + = active, no number.

SMILES	CR mimetic SO	TRPC4 potent	TRPC6 activator	TRPC4 inh	TRPC6 inh	TRPC4 agonist	HEK293 MPD ctr-2	HEK293 MPD ctr 2-2	TRPC4/MOR mod	TRPC4/MOR inh 2	TRPC6 block conf	TRPC6 act confirm	others
COc1cccc(CNC(=O)COC(=O)C2CC3CCCC(C2)C3=O)c1 (stereo not given)	118	i	i	i	i	i	.	.	.	.	.	.
CC(C)=CCCC(C)CN1CCC(n2nccc2NC(=O)c2ccc3c(c2)OCO3)CC1 (stereo not given)	104	i	i	i	-7.3*	i	.	.	.	.	56%*	i	TRPC4 spec 2=36%*;TRPC4 spec=6.8%*;HEK293 MPD ctr 2-1=268%*;HEK293 MPD ctr-1=10%*
COc1cc(/C=C2\C(=N)N3N=C(S(C)(=O)=O)SC3=NC2=O)ccc1OC(=O)c1ccco1	112	i	i	i	i	i	.	.	.	.	.	.
N#Cc1c2ccc(O)cc2n2ccccc12	154	i	16*	i	-6.8*	i	436%*	86%*	55%*	i	64%*	126%*
CCOC(=O)c1ccc2c(c1)nc(-c1ccccn1)n2CC	102	i	i	i	-5.5*	i	i	i	i	i	i	i
COc1ccc(S(=O)(=O)Nc2noc3ccccc23)cc1	102	i	i	i	-6.7*	i	.	.	.	.	i	i	TRPC4 spec 2=i;TRPC4 spec=i;HEK293 MPD ctr 2-1=i;HEK293 MPD ctr-1=i
O=[N+]([O-])c1ccc(Cl)c(-c2ccc(/C=N/n3cnnc3)o2)c1	107	i	i	i	-7.3*	i	-154%*	i	-30%*	i	i	i
Cn1c(=O)c2c(nc(SCCN3CCOCC3)n2Cc2ccc(F)cc2)n(C)c1=O	93	i	i	i	i	i	.	.	.	.	.	.
Cc1cc(=O)oc2cc(OCC(=O)N3CCN(C(=O)c4ccco4)CC3)ccc12	90	i	i	i	-5.5*	i	i	i	i	i	i	i
CC(/C=N/n1c(-c2cccnc2)n[nH]c1=S)=C\c1ccccc1	90	i	i	i	i	i	.	.	.	.	.	.
CCC1CCCCN1C(=O)CSc1nc2ccsc2c(=O)n1Cc1ccccc1 (stereo not given)	94	i	i	i	i	i	.	.	.	.	.	.
CCN(CC)CCOC(=O)c1ccc(NC(=O)C2(c3ccccc3)CCCC2)cc1	88	i	i	i	-5.2*	i	125%*	i	16%*	58%*	i	.
CN(C)c1cc[n+](CC(=O)Nc2ccc(Oc3ccccc3)cc2)cc1	104	i	i	i	-6.3*	i	i	i	-10%*	i	i	i
Nc1ccc(C(=O)OCc2nc3ccccc3s2)cc1	98	i	i	i	-7.8*	i	.	.	.	.	i	i	TRPC4 spec 2=i;TRPC4 spec=i;HEK293 MPD ctr 2-1=i;HEK293 MPD ctr-1=i
O=C(OCCN1CCCCC1)c1ccccc1Br	105	i	i	i	i	i	.	.	.	.	.	.
C=CCOc1ccc2c(OC)c3ccoc3nc2c1OC	109	i	16*	i	-11*	i	i	i	18%*	i	52%*	86%*
COc1ccc2c(c1)CCCN2C(N)=O	103	i	i	i	i	i	.	.	.	.	.	.
COc1ccc(-c2nc(C(=O)NCCCN3CCOCC3)cc3c2[nH]c2ccccc23)cc1OC	104	i	i	i	-5.6*	i	i	i	-18%*	67%*	46%*	i
Cc1ccc(NC(=O)C[n+]2cc(-c3ccc(C)cc3)n3c2CCC3)cc1	98	i	i	i	i	i	.	.	.	.	.	.
CCC(C)N(CCNC(=O)CC1Oc2ccc(C)cc2NC1=O)C1CCCCC1 (stereo not given)	102	i	i	i	-8.4*	i	.	.	.	.	53%*	.	TRPC4 spec 2=i;TRPC4 spec=17%*;HEK293 MPD ctr 2-1=i;HEK293 MPD ctr-1=13%*
COC(=O)c1cc(C#N)c(Oc2ccccc2)nc1C	141	i	i	i	i	i	.	.	.	.	.	.
O=C1/C(=C/c2ccccc2)Nc2ccccc21	121	i	70*	i	i	83*	+	+	309%*	i	.	587%*
COCCCn1c(=NC(=O)c2ccccc2)c(C#N)cc2c(=O)n3cccc(C)c3nc21	104	i	i	i	-6.7*	i	i	i	i	i	i	i
CCCNCC1COc2ccccc2O1 (stereo not given)	101	i	i	i	i	i	.	.	.	.	.	.
Cc1ccc(OCCCCNC2CCCC(C)C2C)c(C)c1 (stereo not given)	96	i	13*	i	-5.7*	i	348%*	i	102%*	51%*	i	119%*
C=CCSc1nnc(-c2ccncc2)n1-c1ccc(OCC)cc1	108	i	i	i	i	i	.	.	.	.	.	.
Cc1nc2cc(NC(=O)N3CC4(C)CC3CC(C)(C)C4)ccc2n1C (stereo not given)	102	i	i	i	-6.1*	i	i	i	i	i	i	i
